Test results from ChEMBL document CHEMBL1122506, “Cardiac-slowing amidines containing the 3-thioindone group. Potential antianginal agents” (1983).

Experiments:
Canis familiaris [1] = assay: Evaluated for the heart rate at dose 5.0 mg/kg in 4 animals by aminophylline-induced sinus tachycardia test; assay type: functional, Canis lupus familiaris
Canis familiaris [2] = assay: Evaluated for the heart rate at dose 0.5 mg/kg in 4 animals by poldine tachycardia test; assay type: functional, Canis lupus familiaris
Method in brief: (§1)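 Poldine tachycardia: dogs prepared surgically as in the triazine method; poldine methyl sulfate 0.5 mg/kg iv, then 30 min later test agent in increasing doses (0.5/1.0/2.5 mg/kg) at 30-min intervals; read-out is the maximum percent decrease in heart rate at each dose.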

Canis familiaris [3] = assay: Dose required to achieve 50 % of maximal cardiac slowing in triazine tachycardia test in conscious dog; assay type: functional, Canis lupus familiaris
Method in brief: (§2)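 Triazine tachycardia in conscious dogs: carotid artery and jugular vein catheterized with heparinized saline; 18 h after surgery, triazine vasodilator U20388 12 mg/kg po; about 1 h later, dog in sling with arterial pressure and ECG monitored. Test agent infused iv at 0.8 (mg/kg)/min to 30 mg/kg total. D50 = dose giving 50% of maximal slowing in that animal; ΔHR50 = heart-rate change at D50; CS index = %ΔHR50/D50.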

Canis familiaris [4] = assay: Change in heart rate at the above D50 dose in conscious dogs; assay type: functional, Canis lupus familiaris; method in brief: as §2
Canis familiaris [5] = species: Canis familiaris; assay: Cardiac slowing index was measured for potency and efficacy; assay type: functional, Canis lupus familiaris; method in brief: as §2
Canis familiaris [6] = assay: Evaluated for the heart rate at dose 2.5 mg/kg in 4 animals by aminophylline-induced sinus tachycardia test; assay type: functional, Canis lupus familiaris
Canis familiaris [7] = species: Canis familiaris; assay: Percent decrease from initial heart rate (percent delta HR50/HR0 x 100) in dogs; assay type: functional, Canis lupus familiaris; method in brief: as §2
Canis familiaris [8] = assay: Evaluated for the heart rate at dose 2.5 mg/kg in 4 animals by glucagon-induced tachycardia test; assay type: functional, Canis lupus familiaris
Canis familiaris [9] = assay: Evaluated for the heart rate at dose 1.0 mg/kg in 4 animals by glucagon-induced tachycardia test; assay type: functional, Canis lupus familiaris
Canis familiaris [10] = assay: Myocardial depression rating in anesthetized, ganglion-blocked dog; Weak activity.
Canis familiaris [11] = species: Canis familiaris; assay: Relative activity (fraction of the most active compound 24) was determined; assay type: functional, Canis lupus familiaris
Canis familiaris [12] = assay: Evaluated for the heart rate at dose 1.0 mg/kg in 4 animals by aminophylline-induced sinus tachycardia test; assay type: functional, Canis lupus familiaris
Canis familiaris [13] = assay: Evaluated for the heart rate at dose 1.0 mg/kg in 4 animals by poldine tachycardia test; assay type: functional, Canis lupus familiaris; method in brief: as §1
Canis familiaris [14] = assay: Evaluated for the heart rate at dose 2.5 mg/kg in 4 animals by poldine tachycardia test; assay type: functional, Canis lupus familiaris; method in brief: as §1
Canis familiaris [15] = assay: Myocardial depression in anesthetized, ganglion-blocked dog; Moderate activity.

SMILES	Max decrease in heart rate (Canis familiaris [1])	Max decrease in heart rate (Canis familiaris [2])	D50 (Canis familiaris [3])	Delta HR50 (Canis familiaris [4])	CS index (Canis familiaris [5])	Max decrease in heart rate (Canis familiaris [6])	Delta HR50 (Canis familiaris [7])	Max decrease in heart rate (Canis familiaris [8])	Max decrease in heart rate (Canis familiaris [9])	MD (Canis familiaris [10])	Relative activity (Canis familiaris [11])	Max decrease in heart rate (Canis familiaris [12])	Max decrease in heart rate (Canis familiaris [13])	Max decrease in heart rate (Canis familiaris [14])	MD (Canis familiaris [15])
CC(C)n1cc(SCC/N=C2\CCCN2C)c2ccccc21	47%	15%	1 mg/kg	-31 beats min-1	19.1	33%	19.1%	39%	23%	2	0.6	16%	38%	55%	–
CCN1CC(CC/N=C2\CCCN2C)c2ccccc21 (configuration not stated)	–	–	3.3 mg/kg	-45 beats min-1	5.6	–	18.4%	–	–	2	0.17	–	–	–	–
CN1CCC/C1=N\CCCCSc1c[nH]c2ccccc12	–	–	2 mg/kg	-42 beats min-1	10	–	20%	–	–	–	0.31	–	–	–	3
CN1CCCN=C1NCCSc1c[nH]c2ccccc12	–	–	6.4 mg/kg	-38 beats min-1	3.1	–	20%	–	–	–	0.1	–	–	–	–
c1ccc(N2CCC/C2=N\CCSc2c[nH]c3ccccc23)cc1	–	–	0.6 mg/kg	-40 beats min-1	32	–	19.2%	–	–	2.5	1	–	–	–	–
CN1CCC/C1=N\CCSc1cn(Cc2ccco2)c2ccccc12	–	–	2.6 mg/kg	-42 beats min-1	8.6	–	22.4%	–	–	–	0.27	–	–	–	3.5
CN1CCC/C1=N\CCSc1c[nH]c2ccc(Cl)cc12	–	–	3.5 mg/kg	-32 beats min-1	4.6	–	16.2%	–	–	2	0.14	–	–	–	–
CCc1ccc2[nH]cc(SCC/N=C3\CCCN3C)c2c1	–	–	8.6 mg/kg	-21 beats min-1	1.8	–	15.5%	–	–	–	0.06	–	–	–	–
C=CCCn1cc(SCC/N=C2\CCCN2C)c2ccccc21	–	–	1.1 mg/kg	-33 beats min-1	14.7	–	16.2%	–	–	–	0.46	–	–	–	3
C=C(C)Cn1cc(SCC/N=C2\CCCN2C)c2ccccc21	–	–	4.4 mg/kg	-42 beats min-1	4.5	–	20%	–	–	2.5	0.14	–	–	–	–
C#CCn1cc(SCC/N=C2\CCCN2C)c2ccccc21	–	–	1.1 mg/kg	-46 beats min-1	19.6	–	21.6%	–	–	2.5	0.61	–	–	–	–
CN1CCC/C1=N\CCSc1cn(CC2CC2)c2ccccc12	–	–	1.4 mg/kg	-60 beats min-1	18.2	–	25.5%	–	–	2.5	0.57	–	–	–	–
CN1CCCCC/C1=N\CCSc1c[nH]c2ccccc12	–	–	14.1 mg/kg	-38 beats min-1	1.3	–	18.5%	–	–	–	0.04	–	–	–	–
CN1CCC/C1=N/CCc1c[nH]c2ccccc12	–	–	3.4 mg/kg	-28 beats min-1	4.7	–	16%	–	–	2	0.15	–	–	–	–
CC(=NCCSc1c[nH]c2ccccc12)N(C)C	–	–	2 mg/kg	-50 beats min-1	11.5	–	23%	–	–	2	0.36	–	–	–	–
CCn1cc(SCCCC/N=C2\CCCN2C)c2ccccc21	–	–	0.7 mg/kg	-33 beats min-1	22.8	–	16%	–	–	–	0.71	–	–	–	3.5
CN1CCC/C1=N\CCSc1cn(Cc2ccccc2)c2ccccc12	–	–	–	–	–	–	–	–	–	–	–	–	–	–	3
Cc1[nH]c2ccccc2c1SCC/N=C1\CCCCN1C	–	–	2 mg/kg	-24 beats min-1	7.1	–	14.3%	–	–	–	0.22	–	–	–	3
CN1CCC/C1=N\CCSc1cn(C2C=CCCC2)c2ccccc12 (configuration not stated)	–	–	1.9 mg/kg	-52 beats min-1	10.9	–	20.8%	–	–	–	0.34	–	–	–	3.5

SMILES	Max decrease in heart rate (Canis familiaris [1])	Max decrease in heart rate (Canis familiaris [2])	D50 (Canis familiaris [3])	Delta HR50 (Canis familiaris [4])	CS index (Canis familiaris [5])	Max decrease in heart rate (Canis familiaris [6])	Delta HR50 (Canis familiaris [7])	Max decrease in heart rate (Canis familiaris [8])	Max decrease in heart rate (Canis familiaris [9])	MD (Canis familiaris [10])	Relative activity (Canis familiaris [11])	Max decrease in heart rate (Canis familiaris [12])	Max decrease in heart rate (Canis familiaris [13])	Max decrease in heart rate (Canis familiaris [14])	MD (Canis familiaris [15])
CN1CCN=C1NCCSc1c[nH]c2ccccc12	–	–	2.9 mg/kg	-38 beats min-1	6.9	–	19.9%	–	–	2	0.22	–	–	–	–
Cc1[nH]c2ccccc2c1SCCNC1=NCCN1C	–	–	2.6 mg/kg	-37 beats min-1	7.5	–	19.5%	–	–	2.5	0.23	–	–	–	–
Cc1[nH]c2ccc(Cl)cc2c1SCC/N=C1\CCCN1C	–	–	2.3 mg/kg	-33 beats min-1	7.5	–	17.2%	–	–	–	0.23	–	–	–	3
COCCn1cc(SCC/N=C2\CCCN2C)c2ccccc21	–	–	1.5 mg/kg	-33 beats min-1	11.7	–	17.6%	–	–	–	0.37	–	–	–	2.5
C=CCn1cc(SCC/N=C2\CCCN2C)c2ccccc21	–	–	1 mg/kg	-52 beats min-1	22.2	–	22.2%	–	–	2	0.69	–	–	–	–
C=CCN1CCC/C1=N\CCSc1c[nH]c2ccccc12	–	–	0.7 mg/kg	-22 beats min-1	17.7	–	12.4%	–	–	–	0.55	–	–	–	–
Cc1c(SCC/N=C2\CCCN2C)c2ccccc2n1C	–	–	0.9 mg/kg	-21 beats min-1	13.9	–	12.5%	–	–	–	0.43	–	–	–	3.5
CN1CCC/C1=N/CCc1cn(Cc2ccccc2)c2ccccc12	–	–	2.6 mg/kg	-52 beats min-1	9.3	–	24.3%	–	–	–	0.29	–	–	–	–
C#CCn1cc(CC/N=C2/CCCN2C)c2ccccc21	–	–	1.5 mg/kg	-47 beats min-1	14.9	–	22.3%	–	–	–	0.46	–	–	–	3
CN1CCC/C1=N/CCCSc1c[nH]c2ccccc12	–	–	3.8 mg/kg	-46 beats min-1	5.4	–	20.4%	–	–	–	0.17	–	–	–	3
CN1CCCC/C1=N\CCSc1c[nH]c2ccccc12	–	–	3 mg/kg	-51 beats min-1	7.5	–	22.4%	–	–	2.5	0.23	–	–	–	–
COc1ccc2[nH]cc(SCC/N=C3\CCCN3C)c2c1	–	–	2.3 mg/kg	-39 beats min-1	7.7	–	17.8%	–	–	2	0.24	–	–	–	–
C=CCn1cc(CC/N=C2/CCCN2C)c2ccccc21	–	–	1.2 mg/kg	-26 beats min-1	12.2	–	14.7%	–	–	–	0.38	–	–	–	–
C#CCn1c(C)c(SCC/N=C2\CCCN2C)c2ccccc21	–	–	5.5 mg/kg	-20 beats min-1	3.4	–	18.5%	–	–	–	0.11	–	–	–	–
c1ccc2c(SCCNC3=NCCC3)c[nH]c2c1	–	–	3.7 mg/kg	-51 beats min-1	6.2	–	23%	–	–	–	0.19	–	–	–	–
CN1CCC/C1=N\CCSc1cn(C2CCCC2)c2ccccc12	–	–	2.7 mg/kg	-40 beats min-1	7.8	–	21%	–	–	–	0.24	–	–	–	3
CN1CCN=C1NCCc1c[nH]c2ccccc12	–	–	9.7 mg/kg	-47 beats min-1	2.1	–	20.5%	–	–	2	0.06	–	–	–	–
CC(CSc1c[nH]c2ccccc12)/N=C1\CCCN1C (configuration not stated)	–	–	2.7 mg/kg	-46 beats min-1	8.9	–	24%	–	–	–	0.28	–	–	–	3.5
